Laboratory results published in ChEMBL document CHEMBL4513216, “Probing the Open Global Health Chemical Diversity Library for Multistage-Active Starting Points for Next-Generation Antimalarials” (ACS Infect Dis, 2020).

Test: Toxicity liver stage against HepG2, at 10uM
Assay type: cell-based
Design: test concentration 10 uM, cell line HepG2-A16-CD81EGFP
Details: human, HepG2-A16-CD81EGFP cells; read-out: INHIBITION
Procedure, shortened: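 Uninfected HepG2-A16-CD81EGFP cells, 3 × 10^3 per well, 1536-well, plated on prespotted compound at 10 μM final, parasite-free screening media added to match infected plates; puromycin 10 μM positive, DMSO 0.5% negative; run in parallel with 48 h PbLuc assay at 37 °C, 5% CO2; viability by CellTiter-Glo luminescence, normalized to controls.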

| Compound | cytotoxicity at 10 µM [%] |
| --- | --- |
| O=C(Cn1nc(Br)nc1Br)N1CCOCC1 | -1.14 |
| O=C1CC(N2CCN(c3ccccc3O)CC2)C(=O)N1Cc1cccs1 (configuration not stated) | -0.872 |
| CC(NC(=O)C(C)(C)C)c1cc(O)nc(-c2cccnc2)n1 (configuration not stated) | 6.5 |
| Cn1ccnc1C(O)c1ccccc1N1CCN(Cc2cccs2)CC1 (configuration not stated) | 5.03 |
| Cc1ncsc1CN1CCOC(C)(C(N)=O)C1 (configuration not stated) | 0.267 |
| C[C@@H]1CN(c2nc(O)cc(Cc3ccccc3F)n2)C[C@H](C)O1 | 5.31 |
| Cc1ccccc1C(O)CNC(=O)Cc1ccc(F)cc1 (configuration not stated) | 5.8 |
| COCCN(Cc1noc(-c2ccc(OC)cc2)n1)C1CC1 | 5.69 |
| CCn1ccnc1CN1CCCN(C(=O)c2cncnc2C)CC1 | 5.65 |
| Cn1c(CO)nnc1SCc1c(F)cccc1Br | -41.2 |
| COc1ccc(CNC(=O)CN2CCc3ccccc32)cc1 | 10.5 |
| CCOc1cncc(N(C)CC(=O)NC)n1 | 2.16 |
| CC(C)c1nc(CSc2nnc(Cn3cncn3)o2)cs1 | 3.19 |
| O=C(CCc1ccco1)Nc1ccc(Br)cn1 | 81.2 |
| Cc1cc(CSc2nc(=O)ccn2C(C)C)no1 | 14.9 |
| CCn1nc(C)cc1C(=O)N1C[C@@H]2C[C@@H](c3nc(C)cs3)O[C@@H]2C1 | 3.39 |
| Clc1ccc(-n2cnnc2CCCN2CCOCC2)cc1 | 5.52 |
| NC(=O)c1cnc2n1CCN(C(=O)c1ccc(Cn3cccc3)cc1)C2 | -1.5 |
| COCC(=O)N1CCCN(C(=O)C2Cc3ccccc3CN2C)CC1 (configuration not stated) | 4.28 |
| CNC(=O)Cc1ccc(-n2ccnc2-c2cccc(C(=O)O)c2)cc1 | -7.9 |
| O=C(O)[C@@H]1CN(C(=O)c2ccc3nccnc3c2)C[C@H]1c1ccncc1 | -11.3 |
| COc1cccc2c1OCC(C(=O)NCc1ncc3c(n1)CCC3)C2 (configuration not stated) | -8.51 |
| CC(=O)c1cccc(OCc2cc(C(=O)N3CCCCO3)n[nH]2)c1 | 2.19 |
| CCc1nc(N2CCC3(CCC(=O)N(Cc4ccncc4)C3)CC2)no1 | 7.1 |

| Compound | cytotoxicity at 10 µM [%] |
| --- | --- |
| O=C(O)c1nn(CC2CC2)c2c1CN(S(=O)(=O)c1cccnc1)CC2 | 3.16 |
| CC(C)(C)C(=O)NCCNc1cc(N2CCCC2)ncn1 | -43 |
| Cc1ccc(OCC(C)NS(C)(=O)=O)cc1C (configuration not stated) | 9.98 |
| CN(Cc1cscn1)C1CCCN(c2cccnn2)C1 (configuration not stated) | -3.69 |
| Cc1cnn(CC2CCCCN2Cc2ncc(C(C)(C)C)o2)c1 (configuration not stated) | -3.44 |
| CC(C)c1nn(C)c(N(C)C)c1CNC(C)c1ccccc1F (configuration not stated) | -2.97 |
| Cc1ccc(CN(Cc2nc3c(cnn3C)c(=O)[nH]2)C2CC2)o1 | -1.92 |
| N#Cc1cccc(C(=O)N2CCC(Nc3cccnn3)CC2)c1 | -5.17 |
| CC1CN(CCc2ccccn2)CCN1c1ccc2nncn2n1 (configuration not stated) | -3.43 |
| Cc1ccc(CN(C)C(=O)CN2CCCC(Cn3cncn3)C2)o1 (configuration not stated) | -24.4 |
| CCCN(CCC)C(=O)CN(C)C1CCc2ccccc21 (configuration not stated) | -6.63 |
| COc1ncccc1CNC(=O)Nc1ccc(N(C)C)nc1 | -4.38 |
| CN1CCC/C1=N\S(=O)(=O)c1ccc(NC(=O)c2ccc(Cl)cc2)cc1 | -0.383 |
| O=C(c1cccc(CNS(=O)(=O)c2ccc(F)cc2)c1)N1CCCC1 | -8.57 |
| CCC(CC)C(=O)NCCc1ccn(-c2ccccc2)n1 | -8.8 |
| CC(Cn1cccn1)NC(=O)NCc1ccoc1 (configuration not stated) | 8.59 |
| CC(C)N(Cc1cccc(Cl)c1)Cc1nc2c(cnn2C)c(=O)[nH]1 | 1.97 |
| CCc1nnc2n1CCN(C(=O)C(C)COCc1ccccc1)C2 (configuration not stated) | -9.46 |
| CN(CCNC(=O)NCc1ccncc1)C1CCCC1 | -2.95 |
| Cc1ccc(CN2CCO[C@H]3[C@@H](OCc4cccnc4)CC[C@@H]32)o1 | -0.58 |
| Cc1cccc(CN2Cc3ccnn3CC(COCC3CC3)C2)n1 (configuration not stated) | 2.13 |
| CCN1CCC(N2CCC(C(=O)N(C)C)CC2)CC1 | 0.486 |
| COCC(=O)NCC1CCC(c2ccnc3ncnn23)CC1 (configuration not stated) | 1.36 |
